Assay outcomes: PubChem BioAssay, several laboratories
The full list was thinned out, with hits kept by preference.
XBP1 UPR activ – activators of adaptive XBP1 UPR arm, primary screen, cell-based, CHO-XBP1 luciferase reporter, luminescence, uHTS; AID 463104, 2010; IRE1-XBP1 UPR activation; percent of tunicamycin response, DMSO as zero; activation, % at 20 µM; 330,000 compounds, 0.33% hits;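 active means versus positive control, 20 µM dose yields 30% or more activation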
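Material – CHO cell line with stable XBP1 luciferase reporter · Buffer or medium – F12 plus 10% FBS · Compound – single point, 20 µM final compound, 1% DMSO · Schedule – 16-18 h cell attachment at 37 °C, then 6 h compound exposure · Signal – Steady-Glo luminescence read · Benchmarks – high control tunicamycin 10 µg/mL final, low control DMSO vehicle only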
TbMetRS inhib – T. brucei MetRS inhibitors, primary screen, biochemical, luminescence; 360,000 compounds, 0.4% hits; methionyl-tRNA synthetase (Trypanosoma brucei brucei); AID 624268, 2012; inhibition, % at 11.9 µM; purified T. brucei MetRS, ATP depletion, Kinase-Glo luminescence;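 active means inhibition above a per-plate cutoff of the control wells' mean inhibition plus 3 SD, cut at about 5.5% in these data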
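Measured by: Kinase-Glo luciferase luminescence reporting remaining unconsumed ATP. Material: purified T. brucei MetRS enzyme. Doses: 11.9 µM compound single dose, 0.9% DMSO. Medium: HEPES buffer containing pyrophosphatase, BSA, spermine, DTT. Times: 15 min preincubation, 2 h reaction, all 25 °C. Reagent: methionine, ATP and bulk E. coli tRNA.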
CHOP inhibitor – inhibitors of CHOP promoter induction, primary screen, cell-based, unfolded protein response, luciferase reporter | CHO-K1 CHOP-promoter luciferase, tunicamycin-induced, 15-18 h | inhibition, % at 10 µM | 220,000 compounds, 3.8% hits | AID 2732, 2010;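 active means compounds that reduced the stress-induced luciferase reporter signal by more than about 70% of percent inhibition, limit read from the data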
V-ATPase pH – regulators of yeast V-ATPase proton pumping, primary screen, pHLuorin cytosolic pH fluorescence. S. cerevisiae. response, % at 10 µM. 350,000 compounds, 0.37% hits; in the data active means response mostly above about 7.3%, no sharp cut-off; inactive means mostly below about 5.4%; further: actives read high
UPR CHOP act – activators of apoptotic CHOP UPR arm, primary screen, cell-based, CHO-CHOP luciferase reporter, luminescence, uHTS | UPR activation; percent of tunicamycin response over DMSO baseline | activation, % at 10 µM | 330,000 compounds, 0.34% hits | AID 449763, 2010;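 active means at 10 µM dose, activation of 40% or more, normalized to positive control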
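Assay system: CHO cells with stable CHOP pathway luciferase reporter; Buffer or medium: F12 plus 10% serum; Times: 16-18 h cell attachment, then 6 h compound exposure, 37 °C; Signal: luciferase luminescence; Read-out basis: percent activation relative to tunicamycin control; Control set: tunicamycin high control, DMSO low control.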
Large screens that a line does not name were inactive.

Nc1ncnc2c1ncn2[C@@H]1O[C@H](COP(=O)(O)OP(=O)(O)OP(=O)(O)OP(=O)(O)OC[C@@H]2O[C@H](n3cnc4c(N)ncnc43)C(O)[C@@H]2O)[C@H](O)C1O (stereo partly drawn)	none (no result: XBP1 UPR activ, TbMetRS inhib, V-ATPase pH, UPR CHOP act)
CCn1c(COc2ccc(=O)n(-c3ccccc3)n2)n[nH]c1=S	none
CC(C)OC(=O)N(C)C[C@@H]1OCc2cnnn2CCCC(=O)N([C@@H](C)CO)C[C@H]1C	none (no result: XBP1 UPR activ, CHOP inhibitor, UPR CHOP act)
COc1ccccc1-c1nc2s/c(=C\c3cccs3)c(=O)n2n1	CHOP inhibitor 83
N#CC1=C(c2ccccc2)/C(=C/c2ccccc2)OC1=O	CHOP inhibitor 108
COC(=O)c1cccc(CC2(C)C(=O)Nc3ccc(OC(F)(F)F)cc32)c1 (stereo not drawn)	none (no result: XBP1 UPR activ, CHOP inhibitor, V-ATPase pH, UPR CHOP act)
Cc1ccc(NC(=S)Nc2cc(-c3ccccc3)[nH]n2)cc1Cl	CHOP inhibitor 84
C(=NNc1ccc2ccccc2n1)c1ccccn1	none (no result: XBP1 UPR activ, CHOP inhibitor, V-ATPase pH, UPR CHOP act)
CCOC(=O)c1ccccc1NC(=O)c1c(F)c(F)c(F)c(F)c1F	CHOP inhibitor 73.3
CC(C)(C)C(=O)COC(=O)c1cccc(NC(=O)c2ccco2)c1	CHOP inhibitor 72
Cc1ccc(C(C)C)c(OCc2ccc(C(=O)N/N=C/c3cccc(O)c3O)cc2)c1	CHOP inhibitor 106.6 (no result: XBP1 UPR activ, UPR CHOP act)
COc1cc(OC)c(-c2nc3ccccc3s2)cc1OC	CHOP inhibitor 72
CCOC(=O)N1CCN(C(=O)CSc2ccc(-c3cccc(OC)c3)nn2)CC1	CHOP inhibitor 77
CCOC(=O)c1ccc(N=c2sc(C(=O)OC)cc(=O)n2CCCN2CCOCC2)cc1	none
CCn1cc([N+](=O)[O-])c(C(=O)N2N=C(c3ccc(O)c(OC)c3)CC2c2ccccc2O)n1 (stereo not drawn)	none
O=C(N=Nc1c(O)n(Cc2ccccc2)c2ccccc12)c1ccc(O)cc1	none
Cc1ccc(CNC(=O)C2(NC(=O)Nc3ccc(C)cc3)CCCCC2)cc1	CHOP inhibitor 79
CC1(C)CC2CC(C)(CN2C(=O)COC(=O)c2cncc(Br)c2)C1 (stereo not drawn)	none (no result: CHOP inhibitor)
CCOC(=O)c1cnc(-n2nc(C)cc2C)nc1NCc1ccc2c(c1)OCO2	CHOP inhibitor 87
Cc1ccc(S(=O)(=O)NNC(=O)C2Cc3c(ccc4ccccc34)O2)cc1 (stereo not drawn)	none
C=CCNc1nc(Nc2ccc(OC)c(OC)c2)c2sc(-c3ccccc3)cc2n1	none (no result: XBP1 UPR activ, CHOP inhibitor, V-ATPase pH, UPR CHOP act)
Cc1cc(C)c2c(ccc3ccccc32)n1	none (no result: XBP1 UPR activ, CHOP inhibitor, UPR CHOP act)
COC(=O)[C@]12CCCCC=C1N(Cc1ccc3c(c1)OCO3)C(=O)[C@H](CC(=O)N1CCSCC1)C2	none (no result: XBP1 UPR activ, CHOP inhibitor, V-ATPase pH, UPR CHOP act)
CC1(C(=O)NS(=O)(=O)C2CC2)CCCN(C(=O)c2ccco2)C1 (stereo not drawn)	none (no result: XBP1 UPR activ, CHOP inhibitor, V-ATPase pH, UPR CHOP act)
CN(C)c1c2ccccc2nc2c(F)c(F)c(F)c(F)c12	CHOP inhibitor 70.2
CC[C@H](C)[C@H]1O[C@]2(CC[C@@H]1C)C[C@@H]1C[C@@H](CC=C(C)[C@@H](O[C@H]3C[C@H](OC)[C@@H](O[C@H]4C[C@H](OC)[C@@H](O)[C@H](C)O4)[C@H](C)O3)[C@@H](C)C=CC=C3CO[C@@H]4[C@H](O)C(C)=C[C@@H](C(=O)O1)[C@]34O)O2	XBP1 UPR activ 64 (no result: CHOP inhibitor)
Cc1cccc(N2CCN(S(=O)(=O)c3cccc4nonc34)CC2)c1C	CHOP inhibitor 72.8
Cc1nc(C(F)(F)F)ccc1C(=O)N1CCC1(C)C(=O)NS(=O)(=O)c1ccc2ccccc2c1 (stereo not drawn)	none (no result: XBP1 UPR activ, CHOP inhibitor, V-ATPase pH, UPR CHOP act)
O=C(CC1SC(=NC2CCCCC2)NC1=O)Nc1ccccc1 (stereo not drawn)	none
CCOC(=O)c1cnc(-n2nc(C)cc2C)nc1Nc1ccc(OC)cc1	none
CCn1c(-c2nn(-c3ccc(C)cc3)ccc2=O)n[nH]c1=S	none
Cc1cnc(NC(=O)c2cc3c(C)nn(-c4ccccc4)c3s2)s1	CHOP inhibitor 86.5
COc1c(F)c(F)c(C(=O)Nc2ccc(NC(=O)c3ccco3)cc2)c(F)c1F	CHOP inhibitor 80
COc1ccc(/C=C(\C#N)C(=O)c2cccn2C)cc1	none (no result: CHOP inhibitor)
c1ccc(-c2ncc3c(ccc4ccccc43)n2)cc1	CHOP inhibitor 80.0
COc1ccc(OCCSc2nc(C)c(Cc3ccccc3)c(=O)[nH]2)cc1	none
OC[C@H]1O[C@@H](n2cnc3c(NCCc4ccccc4)ncnc32)C(O)[C@H]1O (stereo partly drawn)	none (no result: XBP1 UPR activ, TbMetRS inhib, V-ATPase pH, UPR CHOP act)
CCOC(=O)Nc1sc2c(c1C(N)=O)CCC(C)C2 (stereo not drawn)	none
COc1ccc(C(=O)Oc2ccc(C(=S)N3CCCC3)cc2)cc1OC	CHOP inhibitor 93 (no result: TbMetRS inhib, V-ATPase pH)
COc1ccc(NC2CCCN(C(=O)COc3ccc(C(C)=O)cc3)C2)cc1 (stereo not drawn)	none (no result: XBP1 UPR activ, CHOP inhibitor, UPR CHOP act)
CCS(=O)(=O)Nc1ccc(-c2cc(-c3ccccc3)c3cc(C)ccc3n2)cc1	CHOP inhibitor 87 (no result: XBP1 UPR activ, UPR CHOP act)
COc1ccc(-c2csc(NC(=O)C3COc4ccccc4O3)n2)cc1OC (stereo not drawn)	none
Nc1cc(-c2ccc(Cl)cc2)nn1S(=O)(=O)c1cccc2nsnc12	CHOP inhibitor 80.5
CC(=O)O[C@@H]1C[C@@]2(C)[C@@H](CC[C@H]2[C@@H](C)/C=C\CC(C)C)C2=C[C@@H](O)[C@@]3(O)C[C@@H](O)[C@H](O)C[C@]3(CO)[C@]21O	none (no result: XBP1 UPR activ, CHOP inhibitor, V-ATPase pH, UPR CHOP act)
Cc1ccc(S(=O)(=O)Nc2nnc(C3CCCCC3)s2)cc1	none (no result: CHOP inhibitor)
CCCCNC(=O)Oc1c(Br)cc2sc(=O)oc2c1Br	CHOP inhibitor 102.7 (no result: TbMetRS inhib, V-ATPase pH)
COc1ccccc1NC(=O)N[C@@H](Cc1c[nH]c2ccccc12)C(=O)NN	none (no result: CHOP inhibitor)
COc1ccc(OC)c(NC(=O)c2cc(-c3ccc(C)cc3O)n[nH]2)c1	CHOP inhibitor 87.4
CCc1ccc(-c2nc(NC(=O)c3ccc(OCC(=O)Nc4ccc(F)cc4)c(OC)c3)sc2C)cc1	none
O=C(NCCSCc1c(F)cccc1Cl)Nc1ccccc1	TbMetRS inhib 7.8 (no result: CHOP inhibitor)
CCCCOCCCNC(=O)C[C@@H]1C[C@@]2(C(=O)OC)CC(C)(C)CC=C2N(Cc2ccccc2)C1=O	none (no result: XBP1 UPR activ, CHOP inhibitor, V-ATPase pH, UPR CHOP act)
